Most compounds without a hit are left out; they make up all but 2.6% or so of the library.
Calb FLC = affects C. albicans growth with fluconazole; C. albicans CaCi-2 (fluconazole-resistant clinical isolate) + fluconazole, Alamar Blue growth, 48 h; growth inhibition, % (no concentration beside the values); AID 1979; actives 0.57% (n = 300,000);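 active means growth inhibition above about 58% in most replicates, limit read from the data, passing the limit was not always enough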;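 further: all wells also contain fluconazole at 8 µg/ml as a sub-toxic cotreatment; 0% = median of DMSO wells and 100% = median of geldanamycin control wells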
ASAP1 GAP inh = inhibitors of human ASAP1 ArfGAP activity | ASAP1-stimulated ARF1 GTP hydrolysis, GDP FP detection | Q9ULH1 | actives 0.19% (n = 360,000) | inhibition, % at 16.5 µM; in the data active means inhibition above about 25%;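 further: 0% = vehicle with enzyme and substrate and 100% = no enzyme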
Target sequence (Q9ULH1 325-724 limits assumed): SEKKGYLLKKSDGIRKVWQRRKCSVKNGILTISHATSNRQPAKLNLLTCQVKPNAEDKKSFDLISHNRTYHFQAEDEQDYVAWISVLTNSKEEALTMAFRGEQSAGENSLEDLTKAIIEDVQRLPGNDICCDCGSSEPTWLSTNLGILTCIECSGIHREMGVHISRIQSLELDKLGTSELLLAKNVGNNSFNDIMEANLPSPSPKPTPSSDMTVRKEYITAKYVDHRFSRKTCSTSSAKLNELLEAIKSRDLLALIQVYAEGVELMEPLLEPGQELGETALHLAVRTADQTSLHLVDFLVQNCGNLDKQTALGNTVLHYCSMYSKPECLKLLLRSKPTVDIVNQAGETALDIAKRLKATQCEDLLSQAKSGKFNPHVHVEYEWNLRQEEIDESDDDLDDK
ARFGAP1 inh = inhibits rat ARF GTPase activating protein 1 | Q62848 | Arfgap1-stimulated ARF1 GTP hydrolysis, GDP FP detection | inhibition, % at 16.5 µM | actives 0.26% (n = 360,000) | AID 651572;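 active means inhibition above a per-plate limit, mean inhibition of low control wells plus 3 SD, cut at about 25% in these data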;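 further: 0% = DMSO wells with enzyme and 100% = wells lacking Arfgap1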
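system = rat Arfgap1 catalytic domain, aa 1-136 | technique = FP, GDP Alexa 633 tracer displaced from anti-GDP antibody, 620/688 nm | compound = one concentration, 16.5 µM, DMSO 1.26% | medium = HEPES-based buffer, pH 7.5 | timing = compound-enzyme preincubation 20 min, reaction 120 min, detection 60 min, 25 °C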
IMP-1 inhibitor = inhibitors of Pseudomonas aeruginosa IMP-1 metallo-beta-lactamase; purified IMP-1, nitrocefin hydrolysis, epi-absorbance fluorescence; inhibition, % at 5.6 µM; actives 0.45% (n = 290,000); AID 1556;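 active means inhibition above the mean plus 3 SD of all compounds in the same screening run, cut at about 4.5% in these data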;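 further: 0% = IMP-1 with DMSO and 100% = DMSO wells lacking enzyme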
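System: Purified IMP-1 | Read-out basis: Percent enzyme inhibition | Controls: IMP-1 with DMSO as 0%, enzyme-free DMSO as 100% | Replicates: One well per compound | Doses: 5.6 µM nominal single concentration | Detection: Epi-absorbance fluorescence, 480 nm excitation, 530 nm emission | Incubation: 25 °C, 15 min preincubation, 25 min reaction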
PHOSPHO1 inh = inhibitors of human PHOSPHO1 phosphatase; recombinant PHOSPHO1, absorbance phosphatase assay; inhibition, % at 13.3 µM; actives 1.1% (n = 290,000); AID 1565; in the data active means inhibition above about 60%
VIM-2 inh = inhibitors of Pseudomonas aeruginosa VIM-2 metallo-beta-lactamase; actives 0.89% (n = 290,000); purified VIM-2, nitrocefin hydrolysis, epi-absorbance fluorescence; AID 1527; inhibition, % at 5.6 µM;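 active means inhibition above the mean of all tested compounds plus 3 SD, cutoff set per screening run, cut at about 7.5% in these data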;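 further: red hydrolysis product quenches plate fluorescence so inhibitors raise well fluorescence; 0% = enzyme with DMSO and 100% = DMSO without enzyme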
* = called active by the depositor; / = no result given.

SMILES	Calb FLC	ASAP1 GAP inh	ARFGAP1 inh	IMP-1 inhibitor	PHOSPHO1 inh	VIM-2 inh
O=C(O)c1cc(-c2ccc3c(c2)OCCO3)n[nH]1	-26.3	2.2	5.9	-1.3	60.1*	-3.0
O=C(NNc1nc2ccc(Cl)cc2s1)c1cc(-c2cccs2)nc2ccccc12	86.1*	-0.9	15.4	-5.0	-11.1	-1.6
Cc1c(C)c2c(OCC(=O)N[C@@H](CC(C)C)C(=O)O)cc3c(c2oc1=O)CCC(C)(C)O3	-3.2	1.9	-1.2	-0.4	32.6	2.1
COc1cc2c(cc1OC)-c1cc3ccc4c(c3c[n+]1CC2)OCO4	21.0	10.9	0.4	1.2	8.4	1.0
COc1cccc2[nH]c3c(N4CCCCC4)ncnc3c12	-22.8	-3.5	-4.8	-2.2	14.8	5.8
O=C(Cn1cc([N+](=O)[O-])cn1)N1CCc2ccccc2C1	-8.1	-17.2	-3.8	-1.6	61.0*	-0.9
COC(=O)c1sccc1NC(=O)Nc1ccccc1F	-9.2	1.0	1.6	-1.3	62.8*	-1.8
Cc1cc(C)c(S(=O)(=O)N2CCOC2CNC(=O)C(=O)NCCc2ccc(S(N)(=O)=O)cc2)c(C)c1 (configuration not stated)	16.8	2.4	-6.8	-1.4	-0.5	-2.1
COC(=O)c1ccc2nc(-c3ccc(F)cc3)c(CC3CCCCC3)n2c1	/	15.6	-1.6	/	/	/
CC(C)(C)n1nnnc1C(c1cc2ccccc2o1)N1CCN(C(=O)OCc2ccccc2)CC1 (configuration not stated)	/	-0.1	1.4	/	/	/
CCCCn1c(C23CC4CC(CC(C4)C2)C3)n[nH]c1=S	1.7	3.5	-0.7	-2.2	8.8	2.2
CCOc1ccc2nc(N3CCC(C(=O)NC4CCCCC4)CC3)sc2c1	-24.3	3.0	-0.1	-2.4	64.9*	-2.9
COc1ccc(CNC(=O)[C@@H](Cc2ccccc2)NC(=O)[C@H]2O[C@@H](n3ccc(=O)[nH]c3=O)[C@H](O)[C@@H]2O)cc1	/	-0.1	3.8	/	/	/
COC(=O)/C(=C(/F)Sc1cc(C)c(O)c(C)c1)C(F)(F)F	13.8	/	/	-0.4	63.7*	-0.4
COc1ccccc1CNC(=O)C(=O)NCC1OCCCN1S(=O)(=O)c1cccs1 (configuration not stated)	0.5	0.4	15.3	-0.7	43.1	-0.4
O=S(=O)(O)c1cc(O)ccc1O	/	4.2	-9.2	/	/	/
Cc1cccc(-n2c(C)n[nH]c2=S)c1	-10.5	-1.8	-8.2	-2.3	-108.2	8.0*
Cc1ccc2nc3c(cc(C(N)=S)c(=N)n3CCCOC(C)C)c(=O)n2c1	14.3	5.2	-7.0	3.5	50.4	7.9*
O=C(NNC(=S)NC(=O)c1ccco1)c1ccc(F)cc1	-6.8	4.1	-3.9	-1.1	-28.8	-1.8
CC12CCC(/C(=C/NNc3ccc([N+](=O)[O-])cc3[N+](=O)[O-])C1=O)C2(C)C (configuration not stated)	/	-1.2	0.3	/	/	/
O=C(c1cccnc1Nc1ccccc1F)N1CCOCC1	-35.7	2.2	-4.5	-2.9	-2.4	-3.6
CC1=CC(C)(C)N(S(=O)(=O)c2ccc(C)cc2)c2cc(C)ccc21	-12.1	-3.8	-10.6	-1.1	27.9	-3.5
Cc1ccc2nc(-c3ccc(Cl)cc3)c(Cc3ccsc3)n2c1	/	-5.1	-12.4	/	/	/
Cc1cc(-c2csc(N)n2)c(C)n1C	0.9	12.7	-0.9	-3.6	86.4*	-1.2
COc1ccc(CCNC(=O)COc2ccc(S(=O)(=O)NC3CCCCC3)cc2Cl)cc1	8.6	16.6	10.1	-1.8	63.3*	-2.7
Nc1[nH]c(C(=O)c2ccccc2)c(-c2cccc(C(F)(F)F)c2)c1C(=O)NCCc1c[nH]c2ccccc12	/	9.1	0.1	/	/	/
COc1ccc(Nc2nc(C)cc(C)c2C#N)cc1	0.7	-4.4	-3.4	-3.2	-28.3	-2.4
CCCCOc1ccc(CSc2nc(C)[nH]c2[N+](=O)[O-])cc1[N+](=O)[O-]	39.6	-10.7	10.6	-7.9	60.8*	-4.0
C[C@@H]1CN([C@H](C)CO)C(=O)CCCn2nncc2CO[C@H]1CN(C)C(=O)Nc1ccc2c(c1)OCCO2	/	-13.4	6.3	/	/	/
